# According to paper PMC5644278 (Alzheimer's & Dementia : Translational Research & Clinical …, 2016):
# Columns and labels:
# [1] = system: healthy male subjects; experiment: Pharmaco-electroencephalography, single dose; assay type: in vivo, human
# [2] = system: healthy male subjects; experiment: Treatment emergent adverse events, single dose study; assay type: in vivo, human; conditions: for Any event (treatment emerging adverse events) / Headache / Nasal discomfort / Rhinorrhea / Sneezing / Cold sweat or hyperhidrosis / Nausea / Vomiting / Diarrhea: number of subjects, percentage in parentheses
# [3] = system: healthy male subjects; experiment: VAS nausea, single dose; assay type: in vivo, human; conditions: healthy elderly males
# [4] = system: Wistar rats; experiment: 28-day intranasal toxicity study; assay type: in vivo
# [5] = system: healthy male subjects; experiment: Nasal examination; assay type: in vivo, human; conditions: Gln-1062 44-mg group
# Procedure, shortened: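 Nasal examination at screening, during the study period after one intranasal dose (44 mg; healthy elderly males, 6 active per cohort, double-dummy with oral capsules), and at follow-up about 1 week after dosing.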
# [6] = system: healthy male subjects; experiment: Eye movements; assay type: in vivo, human
# [7] = system: healthy male subjects; experiment: Visual verbal learning test; assay type: in vivo, human
# [8] = system: healthy male subjects; experiment: Face encoding and recognition task, single dose; assay type: in vivo, human
# Procedure, shortened: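 Single intranasal dose in a double-dummy design (11 mg young males; 22 or 33 mg elderly males; 6 per dose) or nasal placebo. The face encoding and recognition task was done before dosing and 1 h 45 min after the nasal dose, in a quiet room, one subject per session. Each active group was compared with age-matched placebo by mixed-model ANOVA.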
# [9] = system: healthy male subjects; experiment: Adaptive tracking; assay type: in vivo, human
# Procedure, shortened: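 Healthy males got one intranasal spray dose in a double-dummy design with oral capsules: 11 mg for young subjects, 22 or 33 mg for elderly subjects, 6 per dose, with age-matched nasal placebo. NeuroCart tests were run twice before dosing, then at 1, 2, 3, 4, 5, 6, 8 and 10 h after, in a quiet room, one subject per session. Analysis was mixed-model ANOVA: treatment, time and treatment×time fixed, subject random, baseline as covariate.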
# [10] = Pharmacokinetics of Gln-1062 in female Wistar rats; assay type: in vivo
# [11] = Plasma pharmacokinetics after single intranasal dose of Gln-1062; assay type: in vivo, human; conditions: over the Gln-1062 intranasal dose levels
# [12] = Gln-1062 5.5 mg vs Placebo, healthy young males
# [13] = Gln-1062 11 mg vs Placebo, healthy young males
# [14] = Gln-1062 22 mg vs Placebo, healthy elderly males
# [15] = Gln-1062 33 mg vs Placebo, healthy elderly males
# [16] = Gln-1062 44 mg vs Placebo, healthy elderly males
# [17] = Gln-1062 5.5 mg, healthy young males
# [18] = Gln-1062 5.5 mg, healthy young subjects
# [19] = Gln-1062 11 mg, healthy young males
# [20] = Gln-1062 11 mg, healthy young subjects
# [21] = Gln-1062 22 mg, healthy elderly males
# [22] = Gln-1062 22 mg, healthy elderly subjects
# [23] = Gln-1062 33 mg, healthy elderly males
# [24] = Gln-1062 33 mg, healthy elderly subjects
# [25] = Gln-1062 44 mg, healthy elderly males
# [26] = Gln-1062 44 mg, healthy elderly subjects
smiles,measurement,setting,value
COc1ccc2c3c1O[C@H]1C[C@@H](OC(=O)c4ccccc4)C=C[C@@]31CCN(C)C2 [Gln-1062],EEG Alpha Fz-Cz (uV),[1]; [12],−13.2% (−30.5% to 8.5%) P = .1914
same,EEG Alpha Pz-Oz (uV),[1]; [12],−8.9% (−23.8% to 8.9%) P = .2782
same,EEG Alpha Fz-Cz (uV),[1]; [13],−0.8% (−19.5% to 22.1%) P = .9310
same,EEG Alpha Pz-Oz (uV),[1]; [13],−13.1% (−27.2% to 3.7%) P = .1086
same,EEG Alpha Fz-Cz (uV),[1]; [14],7.8% (−7.0% to 25.1%) P = .3088
same,EEG Alpha Pz-Oz (uV),[1]; [14],13.8% (−5.4% to 36.9%) P = .1633
same,EEG Alpha Fz-Cz (uV),[1]; [15],21.5% (4.8% to 40.8%) P = .0116
same,EEG Alpha Pz-Oz (uV),[1]; [15],19.7% (−0.2% to 43.6%) P = .0530
same,EEG Alpha Fz-Cz (uV),[1]; [16],−10.1% (−24.2% to 6.6%) P = .2121
same,EEG Alpha Pz-Oz (uV),[1]; [16],2.1% (−16.3% to 24.5%) P = .8306
same,Any event (treatment emerging adverse events),[2]; [17],6 (100)
same,Headache,[2]; [17],2 (33.3)
same,Nasal discomfort,[2]; [17],6 (100)
same,Rhinorrhea,[2]; [17],2 (33.3)
same,Sneezing,[2]; [17],1 (16.7)
same,"Diarrhea, incidence",[2]; [18],did not occur
same,"Vomiting, incidence",[2]; [18],did not occur
same,"Cold sweat or hyperhidrosis, incidence",[2]; Gln-1062 11 mg,16.7%
same,"Nausea, incidence",[2]; [19],16.7%
same,Any event (treatment emerging adverse events),[2]; [19],6 (100)
same,Cold sweat or hyperhidrosis,[2]; [19],1 (16.7)
same,Headache,[2]; [19],2 (33.3)
same,Nasal discomfort,[2]; [19],6 (100)
same,Nausea,[2]; [19],1 (16.7)
same,Rhinorrhea,[2]; [19],4 (66.7)
same,Sneezing,[2]; [19],1 (16.7)
same,Vomiting,[2]; [19],1 (16.7)
same,"Diarrhea, incidence",[2]; [20],did not occur
same,"Vomiting, incidence",[2]; [20],16.7%
same,"Nausea, incidence",[2]; [21],16.7%
same,Any event (treatment emerging adverse events),[2]; [21],5 (83.3)
same,Diarrhea,[2]; [21],1 (16.7)
same,Headache,[2]; [21],3 (50)
same,Nasal discomfort,[2]; [21],4 (66.7)
same,Nausea,[2]; [21],1 (16.7)
same,Rhinorrhea,[2]; [21],2 (33.3)
same,Sneezing,[2]; [21],1 (16.7)
same,"Diarrhea, incidence",[2]; [22],16.7%
same,"Vomiting, incidence",[2]; [22],did not occur at all
same,Any event (treatment emerging adverse events),[2]; [23],5 (83.3)
same,Diarrhea,[2]; [23],1 (16.7)
same,Headache,[2]; [23],2 (33.3)
same,Nasal discomfort,[2]; [23],4 (66.7)
same,Nausea,[2]; [23],3 (50)
same,Rhinorrhea,[2]; [23],1 (16.7)
same,Sneezing,[2]; [23],1 (16.7)
same,Vomiting,[2]; [23],2 (33.3)
same,"Diarrhea, incidence",[2]; [24],16.7%
same,"Vomiting, incidence",[2]; [24],33.3%
same,"Cold sweat or hyperhidrosis, incidence",[2]; Gln-1062 44 mg,50%
same,Any event (treatment emerging adverse events),[2]; [25],5 (83.3)
same,Cold sweat or hyperhidrosis,[2]; [25],3 (50)
same,Diarrhea,[2]; [25],1 (16.7)
same,Nasal discomfort,[2]; [25],3 (50)
same,Nausea,[2]; [25],3 (50)
same,Rhinorrhea,[2]; [25],3 (50)
same,Sneezing,[2]; [25],3 (50)
same,Vomiting,[2]; [25],2 (33.3)
same,"Diarrhea, incidence",[2]; [26],16.7%
same,"Vomiting, incidence",[2]; [26],33.3%
same,"Nausea, incidence",[2]; Gln-1062 at the highest dose levels (n = 3),50%
same,single dose levels safe and well tolerated,[2]; intranasal single dose,up to 33 mg
same,"peak of nausea (VAS nausea), time after administration",[3],4 h
same,human equivalent dose,[4]; estimated from the rat NOAEL,48 mg
same,NOAEL,"[4]; intranasal, 28-day, Wistar rats",5 mg/kg
same,subjects with dry white plaques in the nostrils,[5],three
same,Saccadic Inaccuracy,[6]; [12],−1.56 (−2.77 to −0.35) P = .0157%
same,Saccadic Peak Velocity,[6]; [12],9.90 (−17.50 to 37.30) P = .4465 deg/sec
same,Saccadic Inaccuracy,[6]; [13],−1.78 (−3.03 to −0.54) P = .0088%
same,Saccadic Peak Velocity,[6]; [13],8.32 (−18.32 to 34.95) P = .5097 deg/sec
same,Saccadic Inaccuracy,[6]; [14],0.24 (−1.01 to 1.48) P = .7005%
same,Saccadic Peak Velocity,[6]; [14],26.92 (4.11 to 49.73) P = .0223 deg/sec
same,Saccadic Inaccuracy,[6]; [15],0.08 (−1.14 to 1.30) P = .8970%
same,Saccadic Peak Velocity,[6]; [15],0.92 (−21.84 to 23.68) P = .9349 deg/sec
same,Saccadic Inaccuracy,[6]; [16],−0.22 (−1.57 to 1.12) P = .7363%
same,Saccadic Peak Velocity,[6]; [16],19.19 (−5.54 to 43.92) P = .1242 deg/sec
same,VVLT: delayed word recall (correct),[7]; [12],3.42 (−2.62 to 9.45) P = .2431
same,VVLT: immediate word recall trial 1 (Word recall correct 1),[7]; [12],3.42 (−0.73 to 7.56) P = .0984
same,VVLT: immediate word recall trial 2 (Word recall correct 2),[7]; [12],3.17 (−1.93 to 8.26) P = .2025
same,VVLT: immediate word recall trial 3 (Word recall correct 3),[7]; [12],5.00 (−0.58 to 10.58) P = .0749
same,VVLT: word recognition (Delayed word recognition correct),[7]; [12],−0.15 (−8.05 to 7.75) P = .9674
same,VVLT: delayed word recall (correct),[7]; [13],3.25 (−2.79 to 9.29) P = .2657
same,VVLT: immediate word recall trial 1 (Word recall correct 1),[7]; [13],3.92 (−0.23 to 8.06) P = .0621
same,VVLT: immediate word recall trial 2 (Word recall correct 2),[7]; [13],1.83 (−3.26 to 6.93) P = .4510
same,VVLT: immediate word recall trial 3 (Word recall correct 3),[7]; [13],3.00 (−2.58 to 8.58) P = .2662
same,VVLT: word recognition (Delayed word recognition correct),[7]; [13],1.45 (−6.45 to 9.35) P = .6939
same,VVLT: delayed word recall (correct),[7]; [14],−0.33 (−3.58 to 2.91) P = .8354
same,VVLT: immediate word recall trial 1 (Word recall correct 1),[7]; [14],2.67 (0.17 to 5.16) P = .0367
same,VVLT: immediate word recall trial 2 (Word recall correct 2),[7]; [14],3.50 (0.33 to 6.67) P = .0315
same,VVLT: immediate word recall trial 3 (Word recall correct 3),[7]; [14],0.67 (−3.23 to 4.56) P = .7302
same,VVLT: word recognition (Delayed word recognition correct),[7]; [14],0.87 (−4.09 to 5.82) P = .7231
same,VVLT: delayed word recall (correct),[7]; [15],−0.00 (−3.63 to 3.63) P = 1.0000
same,VVLT: immediate word recall trial 1 (Word recall correct 1),[7]; [15],1.97 (−0.65 to 4.58) P = .1355
same,VVLT: immediate word recall trial 2 (Word recall correct 2),[7]; [15],1.77 (−1.56 to 5.09) P = .2880
same,VVLT: immediate word recall trial 3 (Word recall correct 3),[7]; [15],0.60 (−3.49 to 4.69) P = .7672
same,VVLT: word recognition (Delayed word recognition correct),[7]; [15],−0.67 (−6.45 to 5.12) P = .8153
same,VVLT: delayed word recall (correct),[7]; [16],−1.00 (−4.63 to 2.63) P = .5780
same,VVLT: immediate word recall trial 1 (Word recall correct 1),[7]; [16],2.57 (−0.05 to 5.18) P = .0541
same,VVLT: immediate word recall trial 2 (Word recall correct 2),[7]; [16],1.77 (−1.56 to 5.09) P = .2880
same,VVLT: immediate word recall trial 3 (Word recall correct 3),[7]; [16],1.00 (−3.09 to 5.09) P = .6222
same,VVLT: word recognition (Delayed word recognition correct),[7]; [16],2.17 (−3.11 to 7.45) P = .4083
same,Face: number correct,[8]; [12],−0.77 (−4.17 to 2.64) P = .6332
same,Face: number correct,[8]; [13],4.54 (1.22 to 7.87) P = .0116
same,Face: number correct,[8]; [14],−2.58 (−7.22 to 2.06) P = .2642
same,Face: number correct,[8]; [15],−0.54 (.5.15 to 4.08) P = .8135
same,Face: number correct,[8]; [16],−1.63 (−6.30 to 3.05) P = .4822
same,Adaptive tracking,[9]; [12],1.96 (−0.88 to 4.80) P = .1581%
same,Adaptive tracking,[9]; [13],3.47 (0.52 to 6.42) P = .0247%
same,Adaptive tracking,[9]; [14],0.64 (−1.06 to 2.35) P = .4474%
same,Adaptive tracking,[9]; [15],1.79 (0.07 to 3.52) P = .0424%
same,Adaptive tracking,[9]; [16],0.74 (−0.99 to 2.48) P = .3887%
same,Brain-to-blood ratio (AUClast brain / AUClast blood),[10]; 5.0 mg/kg Gln-1062 IN,8.1
same,Brain-to-blood ratio (AUClast brain / AUClast blood),[10]; 5.0 mg/kg Gln-1062 IV,18.40
same,Brain-to-blood ratio (AUClast brain / AUClast blood),[10]; 20.0 mg/kg Gln-1062 IN,10.2
same,AUClast,"[10]; blood, 5.0 mg/kg Gln-1062 IV",528 ng·h/mL
same,Cmax,"[10]; blood, 5.0 mg/kg Gln-1062 IV",650 ng/mL
same,AUClast,"[10]; brain, 5.0 mg/kg Gln-1062 IV",9717 ng·h/g
same,Tmax,[11],15 to 45 min
same,half-life,[11],66 to 168 min
